Experiments:
[1] = Selectivity index, ratio of IC50 for mouse peritoneal macrophages to IC50 for Leishmania amazonensis Josefa amastigotes
Method in brief: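 Macrophage LDH-release IC50 divided by intracellular amastigote IC50.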

[2] = system: Leishmania amazonensis; experiment: Antileishmanial activity against GFP-tagged Leishmania amazonensis Josefa promastigotes after 72 hrs by fluorimetric assay; type: functional, organism-based
Method in brief: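 GFP-transfected promastigotes (kept in DMEM + 10% HIFCS at 27 °C, periodically re-isolated from infected mice) seeded at 5 × 10⁵ cells/ml in DMEM, 5% HIFCS, 0.5% DMSO. Exposed to 0, 10, 30, 90 µM for 72 h at 27 °C. Fluorescence read at […] / 538 nm emission; IC50 from means of triplicates.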

[3] = system: Leishmania amazonensis; experiment: Antileishmanial activity against GFP-tagged Leishmania amazonensis Josefa amastigotes infected in mouse peritoneal macrophages after 72 hrs by fluorimetric assay; type: functional, organism-based
Method in brief: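 Mouse peritoneal macrophages at 2 × 10⁶ cells/well, allowed to adhere, then infected 4 h at 37 °C with 10⁷ GFP-transfected fluorescent promastigotes. Free parasites washed off; cultured a further 72 h with compound at 0, 10, 30, 90 µM in 0.5% DMSO. Fluorescence read as for promastigotes. Maximum and minimum inhibition set by uninfected and untreated infected cells; means of triplicates.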

[4] = Cytotoxicity against mouse peritoneal macrophages assessed as LDH release after 48 hrs; type: cell-based, Macrophage
Method in brief: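 Mouse peritoneal macrophages at 2 × 10⁶ cells/well, 48 h at 37 °C in DMEM + 5% HIFCS with compound at 0, 10, 30, 90 µM in 0.5% DMSO. LDH released into medium measured by kit. Maximum and minimum release set by 2% Triton X-100 and 0.5% DMSO; means of triplicates.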

[5] = Leishmania amazonensis, Josefa, 72 h

Compound | IC50 [2, 5] | IC50 [3, 5] | IC50 [2] | IC50 [3] | Ratio IC50 [1] | IC50 ([4]; Mus musculus, Macrophage, 48 h) | IC50 ([4]; macrophage)
D-glutonic acid, 2,4:2',4'-O-[oxybis-(oxidostibylidyne)]bis-, trisodium salt, nonahydrate |  |  |  |  | > 5 |  | 
CC[C@H](C)[C@H]1O[C@]2(CC[C@@H]1C)C[C@@H](O)C[C@@H](C/C=C(\C)[C@@H](O[C@H]1C[C@H](OC)[C@@H](O)[C@H](C)O1)[C@@H](C)CO)O2 [NORTHERN MONOSACCHARIDE] | 65.7 µM | 41.5 µM |  |  | 0.8 | 32.1 µM | 
CC[C@H](C)[C@H]1O[C@]2(CC[C@@H]1C)C[C@@H]1C[C@@H](C/C=C(\C)[C@@H](O[C@H]3C[C@H](OC)[C@@H](O[C@H]4C[C@H](OC)[C@@H](O)[C@H](C)O4)[C@H](C)O3)[C@@H](C)/C=C/C=C3\CO[C@@H]4[C@H](O)[C@@H](C)C=C(C(=O)O1)[C@]34O)O2 | 13.8 µM | 3.6 µM |  |  | 18.2 | 65.5 µM | 
CCOC(=O)[C@@H]1C=C(C)[C@@H](O)[C@H]2OC/C(=C\C=C\[C@H](C)[C@H](O[C@H]3C[C@H](OC)[C@@H](O[C@H]4C[C@H](OC)[C@@H](O)[C@H](C)O4)[C@H](C)O3)/C(C)=C/C[C@@H]3C[C@H](O)C[C@]4(CC[C@H](C)[C@@H]([C@@H](C)CC)O4)O3)[C@]21O | 10.7 µM | 6.5 µM |  |  | 6.6 | 42.9 µM | 
CC[C@H](C)[C@H]1O[C@]2(CC[C@@H]1C)C[C@@H](O)C[C@@H](C/C=C(\C)[C@@H](O[C@H]1C[C@H](OC)[C@@H](O[C@H]3C[C@H](OC)[C@@H](O)[C@H](C)O3)[C@H](C)O1)[C@@H](C)CO)O2 | 17.1 µM | 13.2 µM |  |  | 4.2 | 55 µM | 
CO[C@H]1C[C@H](O[C@H]2[C@H](C)O[C@@H](O[C@H](C(C)O)[C@@H](C)CO)C[C@@H]2OC)O[C@@H](C)[C@@H]1O (some centres undefined) | > 90 µM | > 90 µM |  |  | <1 | 86.2 µM | 
CC[C@H](C)[C@H]1O[C@]2(CC[C@@H]1C)C[C@@H](O)C[C@@H](C/C=C(\C)[C@@H](O)[C@@H](C)CO)O2 [NORTHERN AGLYCONE] | > 90 µM | 30.5 µM |  |  | >3 | > 90 µM | 
CC[C@H](C)[C@H]1O[C@]2(CC[C@@H]1C)C[C@@H](O)C[C@@H](CCO)O2 [SPIRODIOL] | > 90 µM | 54.5 µM |  |  | >1.7 | > 90 µM | 
IVERMECTIN [listing 2 of 2 here] |  |  |  |  | 14.5 |  | 

The next lines start with results.

IC50 [2, 5] | IC50 [3, 5] | IC50 [2] | IC50 [3] | Compound | Ratio IC50 [1] | IC50 ([4]; Mus musculus, Macrophage, 48 h) | IC50 ([4]; macrophage)
> 90 µM | 38.6 µM |  |  | CCOC(=O)[C@@H]1C=C(C)[C@@H](O)[C@H]2OC/C(=C\CO)[C@]21O [SOUTHERN DIOL] | >2.3 | > 90 µM | 
8.3 µM | 32 µM |  |  | CC[C@H](C)[C@H]1O[C@]2(CC[C@@H]1C)C[C@@H]1C[C@@H](C/C=C(\C)[C@@H](O)[C@@H](C)/C=C/C=C3\CO[C@@H]4[C@H](O)C(C)=C[C@@H](C(=O)O1)[C@]34O)O2 [IVM AGLYCONE] | >2.8 | > 90 µM | 
2.8 µM | 4.6 µM |  |  | CCOC(=O)C1=C[C@H](C)[C@@H](O)[C@H]2OC/C(=C\C=C\[C@H](C)[C@H](O[C@H]3C[C@H](OC)[C@@H](O[C@H]4C[C@H](OC)[C@@H](O)[C@H](C)O4)[C@H](C)O3)/C(C)=C/C[C@@H]3C[C@H](O)C[C@]4(CC[C@H](C)[C@@H]([C@@H](C)CC)O4)O3)[C@@]12O | 5.8 | 27.1 µM | 
 |  | 7 µM | 5 µM | IVERMECTIN [listing 1 of 2 here] |  |  | 72.4 µM
> 90 µM | 13.8 µM |  |  | CCOC(=O)C1=C[C@H](C)[C@@H](O)[C@H]2OC/C(=C\CO)[C@@]12O | >6.5 | > 90 µM | 
4.4 µM |  |  |  | C[C@@H]1[C@H](O)[C@@H](C)/C=C/C=C/C=C/C=C/C=C/C=C/C=C/[C@H](O[C@@H]2O[C@H](C)[C@@H](O)[C@H](N)[C@@H]2O)C[C@@H]2O[C@](O)(C[C@@H](O)C[C@@H](O)[C@H](O)CC[C@@H](O)C[C@@H](O)CC(=O)O[C@H]1C)C[C@H](O)[C@H]2C(=O)O [AMPHOTERICIN B] |  |  | 
7.7 µM | 29.7 µM |  |  | CC[C@H](C)[C@H]1O[C@]2(CC[C@@H]1C)C[C@@H]1C[C@@H](C/C=C(\C)[C@@H](O[C@H]3C[C@H](OC)[C@@H](O)[C@H](C)O3)[C@@H](C)/C=C/C=C3\CO[C@@H]4[C@H](O)C(C)=C[C@@H](C(=O)O1)[C@]34O)O2 | >3 | > 90 µM | 
